# Reference: ChEMBL document CHEMBL5705890, “Antitumor activity of an allosteric inhibitor of centromere-associated protein-E” (Proc Natl Acad Sci U S A, 2010)
# Legend:
# HCC 2998 = test: Anticancer activity against human HCC 2998 cells assessed as cell growth inhibition measured after 72 hrs by DAPI staining based analysis; format: functional
# How it was run: (§1)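 Cells seeded, DAPI-stained DNA content of fixed cells read by imaging 24 h after seeding (T0), and again after a further 72 h exposure to a range of drug concentrations (T72). T72 values were normalized to T0. Curve fits gave the concentration producing 50% growth inhibition relative to T0 and Ymax (GI50).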
# A-375 = test: Anticancer activity against human A-375 cells assessed as cell growth inhibition measured after 72 hrs by DAPI staining based analysis; format: functional
# How it was run: (§2)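 Cells were seeded and, after 24 h, DNA content was read as T0. Cells were then exposed to varying drug concentrations for a further 72 h (T72). Fixed cells were DAPI-stained and DNA content measured by automated imaging. T72 values were normalized to T0. GI50 is the concentration giving 50% growth inhibition between T0 and Ymax, obtained by curve fitting.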
# MCF-10A = test: Anticancer activity against human MCF-10A cells assessed as cell doubling measured for 72 hrs by DAPI staining based analysis; format: functional
# A-427 = test: Anticancer activity against human A-427 cells assessed as cell doubling measured for 72 hrs by DAPI staining based analysis; format: functional
# SCC-15 = test: Anticancer activity against human SCC-15 cells assessed as cell growth inhibition measured after 72 hrs by DAPI staining based analysis; format: functional
# CHP-212 = test: Anticancer activity against human CHP-212 cells assessed as cell doubling measured for 72 hrs by DAPI staining based analysis; format: functional
# [1] = Anticancer activity against human TE 381.T cells assessed as cell growth inhibition measured after 72 hrs by DAPI staining based analysis; format: functional
# J82 = test: Anticancer activity against human J82 cells assessed as cell growth inhibition measured after 72 hrs by DAPI staining based analysis; format: functional
# OVCAR-5 = test: Anticancer activity against human OVCAR-5 cells assessed as cell growth inhibition measured after 72 hrs by DAPI staining based analysis; format: functional
# 647-V = test: Anticancer activity against human 647-V cells assessed as cell doubling measured for 72 hrs by DAPI staining based analysis; format: functional
# SW1990 = test: Anticancer activity against human SW1990 cells assessed as cell growth inhibition measured after 72 hrs by DAPI staining based analysis; format: functional
# RPMI-6666 = test: Anticancer activity against human RPMI-6666 cells assessed as cell doubling measured for 72 hrs by DAPI staining based analysis; format: functional
# MX1 = test: Anticancer activity against human MX1 cells assessed as cell doubling measured for 72 hrs by DAPI staining based analysis; format: functional
# LNCaP = test: Anticancer activity against human LNCaP cells assessed as cell doubling measured for 72 hrs by DAPI staining based analysis; format: functional
# BPH-1 = test: Anticancer activity against human BPH-1 cells assessed as cell doubling measured for 72 hrs by DAPI staining based analysis; format: functional
# HCC1143 [2] = test: Anticancer activity against human HCC1143 cells assessed as cell doubling measured for 72 hrs by DAPI staining based analysis; format: functional
# [3] = Binding affinity to human CENP-E T183A/K184T mutant assessed as inhibition constant
# SNB-75 = test: Anticancer activity against human SNB-75 cells assessed as cell doubling measured for 72 hrs by DAPI staining based analysis; format: functional
# SHP77 = test: Anticancer activity against human SHP77 cells assessed as cell growth inhibition measured after 72 hrs by DAPI staining based analysis; format: functional
# [4] = Anticancer activity against human MJ cells assessed as cell doubling measured for 72 hrs by DAPI staining based analysis; format: functional
# CCF-STTG1 = test: Anticancer activity against human CCF-STTG1 cells assessed as cell growth inhibition measured after 72 hrs by DAPI staining based analysis; format: functional
# How it was run: (§3)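 Cells were seeded, and DNA content at 24 h after seeding (T0) was read by imaging of fixed, DAPI-stained cells. Cells were then exposed to a range of drug concentrations for a further 72 h (T72) and DNA content was read again. T72 values were normalized to T0, and GI50 was taken from curve fits as the concentration giving 50% growth inhibition relative to T0 and Ymax.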
# CHL-1 = test: Anticancer activity against human CHL-1 cells assessed as cell growth inhibition measured after 72 hrs by DAPI staining based analysis; format: functional; how it was run: as §3
# [5] = Anticancer activity against human SKO-007 cells assessed as cell doubling measured for 72 hrs by DAPI staining based analysis; format: functional
# SW1783 = test: Anticancer activity against human SW1783 cells assessed as cell growth inhibition measured after 72 hrs by DAPI staining based analysis; format: functional
# SNU-387 = test: Anticancer activity against human SNU-387 cells assessed as cell growth inhibition measured after 72 hrs by DAPI staining based analysis; format: functional
# RL = test: Anticancer activity against human RL cells assessed as cell growth inhibition measured after 72 hrs by DAPI staining based analysis; format: functional
# [6] = Anticancer activity against human BC1 cells assessed as cell growth inhibition measured after 72 hrs by DAPI staining based analysis; format: functional; how it was run: as §2
# NCI-H292 [7] = test: Anticancer activity against human NCI-H292 cells assessed as cell doubling measured for 72 hrs by DAPI staining based analysis; format: functional
# CESS = test: Anticancer activity against human CESS cells assessed as cell growth inhibition measured after 72 hrs by DAPI staining based analysis; format: functional; how it was run: as §3
# SNU-5 = test: Anticancer activity against human SNU-5 cells assessed as cell growth inhibition measured after 72 hrs by DAPI staining based analysis; format: functional
# SW1417 = test: Anticancer activity against human SW1417 cells assessed as cell doubling measured for 72 hrs by DAPI staining based analysis; format: functional
# HCC1143 [8] = test: Anticancer activity against human HCC1143 cells assessed as cell growth inhibition measured after 72 hrs by DAPI staining based analysis; format: functional; how it was run: as §1
# SK-N-FI = test: Anticancer activity against human SK-N-FI cells assessed as cell doubling measured for 72 hrs by DAPI staining based analysis; format: functional
# 786-0 = test: Anticancer activity against human 786-0 cells assessed as cell doubling measured for 72 hrs by DAPI staining based analysis; format: functional
# LOX IMVI = test: Anticancer activity against human LOX IMVI cells assessed as cell growth inhibition measured after 72 hrs by DAPI staining based analysis; format: functional
# HT-29 = test: Antitumor activity against human HT-29 cells in xenograft model assessed as tumor growth delay at 125 mg/kg relative to control; format: functional
# NCI-H292 [9] = test: Anticancer activity against human NCI-H292 cells assessed as cell growth inhibition measured after 72 hrs by DAPI staining based analysis; format: functional
# Y79 = test: Anticancer activity against human Y79 cells assessed as cell doubling measured for 72 hrs by DAPI staining based analysis; format: functional
# NCI-H2170 = test: Anticancer activity against human NCI-H2170 cells assessed as cell growth inhibition measured after 72 hrs by DAPI staining based analysis; format: functional
# CAL-54 = test: Anticancer activity against human CAL-54 cells assessed as cell doubling measured for 72 hrs by DAPI staining based analysis; format: functional
# HCT-116 = test: Anticancer activity against human HCT-116 cells assessed as cell growth inhibition measured after 72 hrs by DAPI staining based analysis; format: functional
smiles,measurement,setting,value
CC(C)Oc1ccc(C(=O)N[C@H](CNC(=O)CN(C)C)Cc2ccc(-c3cn4cccc([C@H](C)O)c4n3)cc2)cc1Cl [GSK-923295A],GI50,HCC 2998,29 nM
same,GI50,A-375,26 nM
same,Activity,MCF-10A,3.87
same,Activity,A-427,2.46
same,GI50,SCC-15,63 nM
same,Activity,CHP-212,1.39
same,GI50,[1],27 nM
same,GI50,J82,114 nM
same,GI50,OVCAR-5,34 nM
same,Activity,647-V,2.72
same,GI50,SW1990,127 nM
same,Activity,RPMI-6666,1.99
same,Activity,MX1,2.99
same,Activity,LNCaP,1.4
same,Activity,BPH-1,2.08
same,Activity,HCC1143 [2],1.89
same,Ki,[3],11 nM
same,Activity,SNB-75,1.37
same,GI50,SHP77,86 nM
same,Activity,[4],3.39
same,GI50,CCF-STTG1,24 nM
same,GI50,CHL-1,24 nM
same,Activity,[5],1.01
same,GI50,SW1783,34 nM
same,GI50,SNU-387,32 nM
same,GI50,RL,37 nM
same,GI50,[6],83 nM
same,Activity,NCI-H292 [7],2.2
same,GI50,CESS,19 nM
same,GI50,SNU-5,88 nM
same,Activity,SW1417,1.94
same,GI50,HCC1143 [8],27 nM
same,Activity,SK-N-FI,1.24
same,Activity,786-0,2.59
same,GI50,LOX IMVI,25 nM
same,Activity,HT-29,39%
same,GI50,NCI-H292 [9],31 nM
same,Activity,Y79,4.11
same,GI50,NCI-H2170,25 nM
same,Activity,CAL-54,1.05
same,GI50,HCT-116,31 nM
